Experimental data published in ChEMBL document CHEMBL4270657, “Efficient synthesis of new phenanthridine Wnt/β-catenin signaling pathway agonists” (Eur J Med Chem, 2018).
Activity calls are given as the source filed them. No cut-off for these calls is given here.

Tests used:
HEK293 [1] = assay: Activation of Wnt/beta-catenin signaling pathway (unknown origin) expressed in HEK293 cells harboring pEGFP-C1/TOP Flash/LacZ in Wnt3a conditioned medium after 6 hrs by luciferase reporter gene assay; format: cell-based; settings: Homo sapiens
Method in brief: (§1)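 HEK293T cells in DMEM with 10% heat-inactivated FBS, 37°C, 5% CO2. Cells in 24-well plates were transfected with 250 ng plasmid per well (20 ng TOPFlash, 25 ng EGFP-C1, LacZ filler). 18 h later they were treated in Wnt3a CM or control CM for 6 h. Lysate GFP fluorescence was read first, then luciferase luminescence.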

Axin-1 (Mus musculus) = Axin-1 (Mus musculus) (UniProt O35625); assay: Inhibition of HLY179 binding to mouse His6-tagged AXIN DAX domain expressed in Escherichia coli at 80 uM after 1 to 2 hrs by Western blot analysis
HEK293 [2] = assay: Activation of Wnt/beta-catenin signaling pathway (unknown origin) expressed in HEK293 cells harboring pEGFP-C1/TOP Flash/LacZ at 5 to 20 uM in Wnt3a conditioned medium after 6 hrs by luciferase reporter gene assay; format: cell-based; settings: Homo sapiens; method in brief: as §1
HEK293 [3] = assay: Activation of Wnt/beta-catenin signaling pathway (unknown origin) expressed in HEK293 cells harboring pEGFP-C1/TOP Flash/LacZ in Wnt3a conditioned medium assessed as increase in DKK1 gene expression at 0.5 to 5 uM after 6 hrs by luciferase reporter gene assay; format: cell-based; settings: Homo sapiens
Method in brief: (§2)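 HEK293T cells were treated with compound plus control or Wnt3a CM for 6 h. Total RNA was extracted with TRIzol and reverse-transcribed with oligo(dT) priming. Transcripts were quantified by PCR with target primers (DKK1 given) and GAPDH primers as reference.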

HEK293 [4] = assay: Activation of Wnt/beta-catenin signaling pathway (unknown origin) expressed in HEK293 cells harboring pEGFP-C1/TOP Flash/LacZ in Wnt3a conditioned medium assessed as increase in AXIN2 gene expression at 0.5 to 5 uM after 6 hrs by luciferase reporter gene assay; format: cell-based; settings: Homo sapiens; method in brief: as §2

Chain of Axin-1 (Mus musculus) (O35625 whole entry, the tested form may be a part): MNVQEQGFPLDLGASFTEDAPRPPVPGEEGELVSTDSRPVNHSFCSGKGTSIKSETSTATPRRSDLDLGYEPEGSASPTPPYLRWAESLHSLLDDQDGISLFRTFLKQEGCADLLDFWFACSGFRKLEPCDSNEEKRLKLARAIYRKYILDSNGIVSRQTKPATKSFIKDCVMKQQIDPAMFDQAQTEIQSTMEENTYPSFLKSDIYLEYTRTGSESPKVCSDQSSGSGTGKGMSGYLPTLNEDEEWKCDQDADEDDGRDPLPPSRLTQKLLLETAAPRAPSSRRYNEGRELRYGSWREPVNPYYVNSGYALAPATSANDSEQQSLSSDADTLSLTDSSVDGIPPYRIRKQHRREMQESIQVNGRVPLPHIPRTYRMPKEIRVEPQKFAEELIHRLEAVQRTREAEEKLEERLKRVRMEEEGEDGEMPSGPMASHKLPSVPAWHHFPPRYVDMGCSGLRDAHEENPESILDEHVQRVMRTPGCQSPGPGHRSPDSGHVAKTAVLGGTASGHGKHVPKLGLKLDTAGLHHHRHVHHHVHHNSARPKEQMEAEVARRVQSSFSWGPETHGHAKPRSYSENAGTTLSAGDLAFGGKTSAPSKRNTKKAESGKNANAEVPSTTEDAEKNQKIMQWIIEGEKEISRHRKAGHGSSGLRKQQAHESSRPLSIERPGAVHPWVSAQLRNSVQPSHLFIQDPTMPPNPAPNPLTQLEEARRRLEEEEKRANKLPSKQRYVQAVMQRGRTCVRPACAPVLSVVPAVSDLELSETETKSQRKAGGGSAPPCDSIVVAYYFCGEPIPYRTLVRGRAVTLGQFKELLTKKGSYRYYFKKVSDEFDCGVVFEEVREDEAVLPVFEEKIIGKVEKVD

Row | inhibition (Axin-1 (Mus musculus)) | SMILES | CD (HEK293 [1]) [µM] | Activity (HEK293 [2]) | Activity (HEK293 [3]) | Activity (HEK293 [4])
1 | Active | CCN1Cc2cc(OCc3cccnc3)c(OCc3cccnc3)cc2-c2cccc(C)c21 | 5 | – | – | –
2 | – | Cc1cc(COc2ccccc2)nn1C | – | Active | – | –
3 | – | c1ccc(OCc2cccnc2)cc1 | – | Active | – | –
4 | – | CCN1Cc2cc(OCc3cccnc3)ccc2-c2cccc(C)c21 | 1.5 | – | – | –
5 | Active | CCN1Cc2cc(OC)ccc2-c2cccc(C)c21 | – | Active | – | –
6 | – | Cc1cc(COc2ccccc2)n(C)n1 | – | Active | – | –
7 | Active | CCN1Cc2cc(OCc3cc(C)n(C)n3)ccc2-c2cccc(C)c21 | 3 | – | Active | Active
8 | – | CCN1Cc2cc(OC)c(OC)cc2-c2cccc(C)c21 | 5 | Active | – | –
9 | Active | CCN1Cc2cc(OCc3cc(C)nn3C)c(OCc3cc(C)nn3C)cc2-c2cccc(C)c21 | 0.15 | – | Active | Active
10 | Active | CCN1Cc2cc(OCc3cc(C)nn3C)ccc2-c2cccc(C)c21 | 0.5 | – | – | –
11 | Active | COc1ccc2c(c1)CN(C)c1c(C)cccc1-2 | – | – | – | –
